Experimental data as given in ChEMBL document CHEMBL4145643, “Antiplasmodial β-Triketone-Flavanone Hybrids from the Flowers of the Australian Tree Corymbia torelliana” (J Nat Prod, 2018).
One block for each compound: values may come before it. Calls of active or inactive are those of the source. The rule behind the calls is not given here.

Experiments:
Plasmodium falciparum [1] = experiment: Antiplasmodial activity against drug-sensitive Plasmodium falciparum 3D7 ring stage infected in human erythrocytes after 72 hrs by DAPI staining based method; assay type: functional, organism-based; settings: 3D7, 72 h
Method in brief: (§1)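 Sorbitol-synchronized ring-stage parasites in O+ erythrocytes (2% parasitemia, 0.3% hematocrit), culture medium RPMI-1640 with Albumax and human serum. 16-point dilution series, 40 μM to 0.5 nM, 72 h at 95% N2/5% O2/5% CO2. Parasites stained with DAPI in Triton X-100/saponin permeabilization buffer, counted by confocal imaging. Normalized to 0.4% DMSO and 5 μM puromycin controls. IC50 from four-parameter logistic fit.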

Plasmodium falciparum [2] = experiment: Antiplasmodial activity against 4-aminoquinoline/antifolates-resistant Plasmodium falciparum Dd2 ring stage infected in human erythrocytes after 72 hrs by DAPI staining based method; assay type: functional, organism-based; settings: Dd2, 72 h
Method in brief: (§2)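 Sorbitol-synchronized ring-stage parasites at 2% parasitemia, 0.3% hematocrit in human O+ erythrocytes. 16-point concentration-response, 40 μM to 0.5 nM. DAPI added in permeabilization buffer (Triton X-100, saponin, EDTA). Parasites counted by confocal high-content imaging. Normalized to DMSO and 5 μM puromycin controls. IC50 from four-parameter logistic fit.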

HEK293 = experiment: Cytotoxicity against human HEK293 cells at 40 uM after 72 hrs by resazurin dye based fluorescence assay; assay type: cell-based; settings: hek293, 72 h
Method in brief: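 HEK293 cells grown in DMEM with 10% FBS, seeded at 2000 cells/well 24 h before dosing. Compounds given as in the parasite assay (top 40 μM), 72 h at 37 °C and 5% CO2. Medium then replaced with 44 μM resazurin; fluorescence (530/595 nm) read after a further 5–6 h. Normalized to in-plate controls.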

Plasmodium falciparum [3] = experiment: Antiplasmodial activity against drug-sensitive Plasmodium falciparum 3D7 ring stage infected in human erythrocytes at 40 uM after 72 hrs by DAPI staining based method; assay type: functional, organism-based; method in brief: as §1
Plasmodium falciparum [4] = experiment: Antiplasmodial activity against 4-aminoquinoline/antifolates-resistant Plasmodium falciparum Dd2 ring stage infected in human erythrocytes at 40 uM after 72 hrs by DAPI staining based method; assay type: functional
Method in brief: as §2, with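 “erythrocytes. Culture medium: RPMI-1640 with glutamine, hypoxanthine, Albumax, human serum.” for “erythrocytes.”, “nM. Incubated 72 h under 95% N2, 5% O2, 5% CO2.” for “nM.”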

Compound: Cc1c2c(c(O)c3c1OC1=C(C(=O)C(C)(C)C(=O)C1(C)C)C3CC(C)C)C(=O)C[C@@H](c1ccccc1)O2 (stereo not given in full)
IC50 (Plasmodium falciparum [1]): 9.8 µM | IC50 (Plasmodium falciparum [2]): 11.9 µM | Activity (HEK293; 40 µM): Non-Toxic

Compound: CC(C)CC[C@]1(O)[C@H](O)C(C)(C)[C@@H](O)C(C)(C)[C@@H]1O
Activity (Plasmodium falciparum [3]): inactive | Activity (Plasmodium falciparum [4]): inactive | Activity (HEK293; 40 µM): Non-Toxic

IC50 (Plasmodium falciparum [1]): 7.2 µM
Compound: Cc1c(O)c2c(c3c1OC1=C(C(=O)C(C)(C)C(=O)C1(C)C)[C@H]3CC(C)C)O[C@H](c1ccccc1)CC2=O
Activity (HEK293; 40 µM): Non-Toxic

IC50 (Plasmodium falciparum [1]): 3.2 µM
Compound: Cc1c(O)c([C@H](CC(C)C)C2=C(O)C(C)(C)C(=O)C(C)(C)C2=O)c(O)c2c1O[C@H](c1ccccc1)CC2=O
Activity (HEK293; 40 µM): 75%

IC50 (Plasmodium falciparum [1]): 3.2 µM
Compound: Cc1c(O)c([C@@H](CC(C)C)C2=C(O)C(C)(C)C(=O)C(C)(C)C2=O)c(O)c2c1O[C@H](c1ccccc1)CC2=O
Activity (HEK293; 40 µM): 75%

Compound: CCc1nc(N)nc(N)c1-c1ccc(Cl)cc1 [PYRIMETHAMINE]
Activity (Plasmodium falciparum [4]): 62% | Activity (HEK293; 40 µM): 62%

IC50 (Plasmodium falciparum [1]): 7.2 µM
Compound: Cc1c(O)c2c(c3c1OC1=C(C(=O)C(C)(C)C(=O)C1(C)C)[C@@H]3CC(C)C)O[C@H](c1ccccc1)CC2=O
Activity (HEK293; 40 µM): Non-Toxic

Compound: CCN(CC)CCCC(C)Nc1ccnc2cc(Cl)ccc12 (stereo not given) [CHLOROQUINE]
Activity (HEK293; 40 µM): Non-Toxic

Compound: CC(C)C[C@H]1C[C@@]2(CC[C@H]3C[C@@H]2C3(C)C)OC2=C1C(=O)C(C)(C)C(=O)C2(C)C
IC50 (Plasmodium falciparum [1]): 16.6 µM | Activity (Plasmodium falciparum [4]): inactive | Activity (HEK293; 40 µM): Non-Toxic

Compound: C[C@H]1[C@H](OC(=O)CCC(=O)O)O[C@@H]2O[C@@]3(C)CC[C@H]4[C@H](C)CC[C@@H]1[C@@]24OO3 [ARTESUNATE]
IC50 (Plasmodium falciparum [1]): 0.001 µM | Activity (HEK293; 20 µM, in the assay text read “20 uM” for “40 uM”): 94%

Compound: C[C@H]1[C@@H](O)O[C@@H]2O[C@@]3(C)CC[C@H]4[C@H](C)CC[C@@H]1[C@@]24OO3 [ARTENIMOL]
IC50 (Plasmodium falciparum [1]): 0.0004 µM | IC50 (Plasmodium falciparum [2]): 0.00043 µM | Activity (HEK293; 20 µM, in the assay text read “at 20 uM” for “at 40 uM”): 83%
